The record followed here is PMC2094211 (Biochimica et Biophysica Acta. Molecular Basis of Disease, 2007).

In assay [1] the target is T1, FPR R190/N192 (Homo sapiens, UniProt P21462).
T1 sequence (P21462 1-350): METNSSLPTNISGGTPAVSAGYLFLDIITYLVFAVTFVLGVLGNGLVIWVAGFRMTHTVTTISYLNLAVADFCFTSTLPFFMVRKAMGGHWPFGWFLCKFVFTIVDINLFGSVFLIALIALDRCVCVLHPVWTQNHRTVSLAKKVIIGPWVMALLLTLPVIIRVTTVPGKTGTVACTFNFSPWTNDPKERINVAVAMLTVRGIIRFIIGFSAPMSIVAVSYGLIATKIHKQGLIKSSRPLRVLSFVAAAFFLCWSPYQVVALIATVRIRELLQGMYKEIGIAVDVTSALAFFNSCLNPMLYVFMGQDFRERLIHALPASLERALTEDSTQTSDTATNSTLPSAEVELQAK
The experiment in a line: FACScan analysis of ligand binding.

The target of assay [2] is T2, FPR R190/K192 (Homo sapiens, UniProt P21462, N192K).
T2 sequence (P21462 1-350 N192K): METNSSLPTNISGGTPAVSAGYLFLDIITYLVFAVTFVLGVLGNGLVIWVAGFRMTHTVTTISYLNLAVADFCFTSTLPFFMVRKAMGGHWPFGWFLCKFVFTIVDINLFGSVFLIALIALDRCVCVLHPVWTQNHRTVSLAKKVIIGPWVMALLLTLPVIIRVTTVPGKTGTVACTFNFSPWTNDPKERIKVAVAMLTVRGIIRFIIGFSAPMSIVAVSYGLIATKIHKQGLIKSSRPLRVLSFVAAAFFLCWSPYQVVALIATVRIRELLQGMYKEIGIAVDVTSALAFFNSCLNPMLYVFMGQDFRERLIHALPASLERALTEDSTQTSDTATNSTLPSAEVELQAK
As to the kind of experiment: FACScan analysis of ligand binding.

The target of assay [3] is T3, FPR W190/N192 (Homo sapiens, UniProt P21462, R190W).
T3 sequence (P21462 1-350 R190W): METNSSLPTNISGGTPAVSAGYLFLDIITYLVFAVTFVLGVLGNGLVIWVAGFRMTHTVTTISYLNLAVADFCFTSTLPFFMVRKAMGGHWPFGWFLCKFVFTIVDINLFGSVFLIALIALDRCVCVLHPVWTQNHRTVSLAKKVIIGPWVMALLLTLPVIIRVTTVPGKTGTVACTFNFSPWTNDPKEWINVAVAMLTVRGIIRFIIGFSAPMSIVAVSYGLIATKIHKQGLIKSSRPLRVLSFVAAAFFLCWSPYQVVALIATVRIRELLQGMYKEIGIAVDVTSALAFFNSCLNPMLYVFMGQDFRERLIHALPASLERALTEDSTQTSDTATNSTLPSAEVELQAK
The experiment in a line: FACScan analysis of ligand binding.

Assay [4] deals with T1, FPR R190/N192. As to the kind of experiment: Downregulation of surface FPR in CHO S cells. It counts as cell-based. The gist of the method: (§1)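 CHO S cells expressing the FPR variant were exposed to test compound (0.4% DMSO) in CHO-S-SFMII for 1 h at 37 °C. They were washed twice with cold phosphate buffer, then labeled 1 h at 4 °C with 50 nM formyl-Nle-Leu-Phe-Nle-Tyr-Lys-FITC in pH 7.4 buffer with Mg++, Ca++ and 5% FBS. Mean fluorescence was measured by FACScan, minus non-expressing cells.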

The target in assay [5] is T2, FPR R190/K192. As to the kind of experiment: Downregulation of surface FPR in CHO S cells. Type of assay: cell-based. The essentials:
as §1

The target in assay [6] is T3, FPR W190/N192. As to the kind of experiment: Downregulation of surface FPR in CHO S cells. Type of assay: cell-based. The essentials: as §1
Assay [7] addresses T4, FPR R190/N192 (Homo sapiens, UniProt P21462).
T4 chain: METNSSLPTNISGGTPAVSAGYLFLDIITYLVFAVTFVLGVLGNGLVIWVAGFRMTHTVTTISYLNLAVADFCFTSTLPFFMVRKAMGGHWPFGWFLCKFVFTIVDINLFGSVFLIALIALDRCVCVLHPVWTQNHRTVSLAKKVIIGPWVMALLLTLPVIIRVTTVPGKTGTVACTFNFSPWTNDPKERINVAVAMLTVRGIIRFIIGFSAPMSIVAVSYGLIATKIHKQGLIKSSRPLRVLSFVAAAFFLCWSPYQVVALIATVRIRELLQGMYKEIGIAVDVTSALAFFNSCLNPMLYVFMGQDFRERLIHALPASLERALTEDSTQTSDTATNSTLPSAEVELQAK
The experiment in a line: FACS competition with formyl-Nle-Leu-Phe-Nle-Tyr-Lys-FITC.

Assay [8] has as its target T5, FPR W190/N192 (Homo sapiens, UniProt P21462).
T5 chain: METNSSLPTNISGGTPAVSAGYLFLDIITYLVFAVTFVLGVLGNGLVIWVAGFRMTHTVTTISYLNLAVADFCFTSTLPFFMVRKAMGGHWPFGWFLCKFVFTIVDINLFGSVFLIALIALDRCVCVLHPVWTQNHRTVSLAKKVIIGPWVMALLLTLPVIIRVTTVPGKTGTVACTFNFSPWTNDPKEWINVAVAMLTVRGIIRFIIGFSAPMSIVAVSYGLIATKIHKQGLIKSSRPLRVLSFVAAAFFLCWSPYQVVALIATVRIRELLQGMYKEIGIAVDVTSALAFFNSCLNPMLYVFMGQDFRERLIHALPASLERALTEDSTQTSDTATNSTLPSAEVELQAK
The assay is described as above.

Square brackets hold non-standard residues; d marks the D form. Ends that are not written are not given here. * marks the point of attachment. Nle = CCCC[C@H](N)C(=O)O; For = O=C*

As to Ac-WEDAVGWI-NH2, the “Binding relative to WEDWVGWI, R190/N192” value on FPR R190/N192 [1] (fold weaker) was “more than 10 fold”. Further, the “Binding relative to WEDWVGWI, R190/K192” value on FPR R190/K192 [2] (fold weaker) is given as “more than 10 fold”. Further, at FPR W190/N192 [3] (fold weaker), the “Binding relative to WEDWVGWI, W190/N192” value was “more than 10 fold”.

For the molecule Ac-WEDWVGWI-NH2, the Ki on FPR R190/N192 [1] (Ki for binding of peptides to R190/N192 FPR, ± SEM, vs 0.38 nM formyl-Nle-Leu-Phe-Nle-Tyr-Lys-FITC, 4 °C, 60 min) is 1300 ± 200 nM; on FPR R190/K192 [2] (Ki for binding of peptides to R190/K192 FPR, ± SEM, vs 0.38 nM formyl-Nle-Leu-Phe-Nle-Tyr-Lys-FITC, 4 °C, 60 min), 1300 ± 300 nM; on FPR W190/N192 [3], 2600 ± 400 nM. Also, the “Inhibition of the downregulation with 300 nM formyl-Nle-Leu-Phe, R190/N192” value on FPR R190/N192 [4] (25 μM peptide, data not shown) is recorded as approximately 50%. For the same molecule, the “Inhibition of the downregulation with 300 nM formyl-Nle-Leu-Phe, R190/K192” value on FPR R190/K192 [5] (25 μM peptide, data not shown) was approximately 50%. Besides, the “Inhibition of the downregulation with 300 nM formyl-Nle-Leu-Phe, W190/N192” value at FPR W190/N192 [6] (25 μM peptide, data not shown) is reported as approximately 50%.

As for formyl-NleNleWED, at FPR R190/N192 [4] (concentrations up to 50 μM), the “Downregulation of surface receptor, R190/N192” value was “very little downregulation”. The “Downregulation of surface receptor, R190/K192” value at FPR R190/K192 [5] (concentrations up to 50 μM) is on record as “very little downregulation”. The “Downregulation of surface receptor, W190/N192” value on FPR W190/N192 [6] (concentrations up to 50 μM) was “very little downregulation”.

As for For-[Nle][Nle]WEDWVGWI [formyl-NleNleWEDWVGWI, listing 1 of 2 here], in the assay with FPR R190/N192 [7], the Ki is 480 nM. This lies in the sub-micromolar range.

Turning to Ac-WEDWVGWI-NH2 [WEDWVGWI (FIV GP-36 peptide)], affinity with FPR R190/N192 [7] was put at a Ki of 1300 nM.

For-[Nle][Nle]WEDWVGWI [formyl-NleNleWEDWVGWI, listing 2 of 2 here] yielded a Ki in the assay with FPR W190/N192 [8] of 1000 nM.

As usually defined, the Ki is the dissociation constant of the complex between target and ligand, obtained from inhibition or displacement. Lower therefore signals a stronger hold on the target.
